Data taken from ChEMBL document CHEMBL5214995, “Orally Bioavailable Quinoxaline Inhibitors of 15-Prostaglandin Dehydrogenase (15-PGDH) Promote Tissue Repair and Regeneration” (J Med Chem, 2022).
In brackets after ≈: the same amount, converted by molar mass. Activity calls are given as the source filed them. The calls are words filed in the database; no cut-off is given here.

Tests used:
[1] = Aqueous solubility of the compound under shaking condition by LC-MS/MS analysis; type: physicochemical; details: buffer
[2] = Cmax in CD-1 mouse at 10 mg/kg,ip measured upto 1440 mins by LC-MS/MS analysis; type: ADME, organism-based; parameters: time < 1440 min, dose 10 mg/kg, route ip; details: in vivo
Summary of the method: (§1)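 Female CD1 mice were given a single 10 mg/kg IP dose. […] Plasma was extracted with methanol/0.15% formic acid containing N-benzylbenzamide internal standard and analysed by LC-MS/MS against spiked blank-plasma standards. Cmax and AUC were derived by noncompartmental analysis.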

[3] = AUC in CD-1 mouse at 10 mg/kg,ip measured upto 1440 mins by LC-MS/MS analysis; type: ADME, organism-based; parameters: time < 1440 min, dose 10 mg/kg, route ip; details: in vivo; for AUC: mouse, 24 h; summary of the method: as §1
Mus musculus [4] = experiment: Protection against DSS-induced acute ulcerative colitis in […] mouse assessed as increase in colon length at 10 mg/kg,ip measured from 8 to 12 days of administration; type: functional, organism-based; details: time 8-12 day
Mus musculus [5] = experiment: […] activity against bone marrow transplanted mouse model assessed as increase in total WBC repopulation at 10 mg/kg,ip bid measured by flow cytometry after 15 days post-transplant recovery period; type: functional, organism-based; details: time 15.0 day
[6] = Cmax in CD-1 mouse at 10 mg/kg,po measured upto 1440 mins by LC-MS/MS analysis; type: ADME, organism-based; parameters: dose 10 mg/kg, time < 1440 min, route po; details: in vivo, 24 h
Summary of the method: (§2)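 Female CD1 mice received a single 10 mg/kg PO or 5 mg/kg IV dose in 10% DMSO, 25% PEG400, 1% Tween-80 and 64% D5W (pH 7.4). Groups of three were killed at 0–1440 min, with blood taken by cardiac puncture into ACD. Plasma was extracted into methanol with formic acid and internal standard, and drug was quantified by LC-MS/MS against spiked blank-plasma standards. Cmax and AUC came from noncompartmental analysis.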

[7] = AUC in CD-1 mouse at 5 mg/kg,iv measured upto 1440 mins by LC-MS/MS analysis; type: ADME, organism-based; parameters: dose 5 mg/kg, time < 1440 min, route iv; details: in vivo, 24 h; summary of the method: as §2
[8] = Apparent permeability of the compound from apical to basolateral side in human Caco-2 cells measured upto 120 mins by LC-MS/MS analysis; type: ADME, cell-based; details: caco-2, 2 h
Summary of the method: (§3)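 Caco-2 cells were grown three weeks on 12-well Transwells in DMEM with 20% FBS and supplements, then washed in HBSS with Ca/Mg and 0.5% FBS. Monolayers were used only if TEER exceeded 800 Ωcm², and TEER was rechecked after the assay.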

Mus musculus [9] = experiment: Protection against DSS-induced acute ulcerative colitis in […] mouse assessed as decrease in cryptitis score at 40 mg/kg,po measured after 12 days of administration; type: functional, organism-based; details: time 12.0 day
Colon [10] = experiment: In vivo activation of PGE2 in C57BL/6J mouse colon tissue assessed as increase in PGE2 level at 5 mg/kg,ip measured after 3 hrs by ELISA; type: functional, organism-based
Summary of the method: (§4)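 Female C57bl/6J mice aged 8-9 weeks were dosed IP and euthanised 3 h later. Colon and lung were rinsed in ice-cold PBS with indomethacin (5.6 µg/ml), snap-frozen, pulverised, homogenised in cold PBS/indomethacin, sonicated on ice and centrifuged. PGE2 in the supernatant was measured by ELISA in triplicate and normalised to BCA protein as ng PGE2/mg protein.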

Colon [11] = experiment: In vivo activation of PGE2 in C57BL/6J mouse colon tissue assessed as increase in PGE2 level at 2.5 mg/kg,ip measured after 3 hrs by ELISA; type: functional, organism-based; summary of the method: as §4
[12] = Apparent permeability of the compound from basolateral to apical side in human Caco-2 cells measured upto 120 mins by LC-MS/MS analysis; type: ADME, cell-based; details: caco-2, 2 h; summary of the method: as §3
Colon [13] = experiment: animal or person; details: Mus musculus, C57BL/6J, po, 1.5 h, read-out: INH
[14] = Oral bioavailability in CD-1 mouse at 10 mg/kg measured upto 1440 mins by LC-MS/MS analysis; type: ADME, organism-based; details: in vivo, 24 h; summary of the method: as §2
Mus musculus [15] = experiment: Protection against DSS-induced acute ulcerative colitis in […] mouse assessed as increase in body weight at 40 mg/kg,po measured upto 12 days of administration; type: functional, organism-based; details: time <= 12.0 day
Lung [16] = experiment: In vivo activation of PGE2 in C57BL/6J mouse lung tissue assessed as increase in PGE2 level at 2.5 mg/kg,ip measured after 3 hrs by ELISA; type: functional, organism-based; summary of the method: as §4
Mus musculus [17] = experiment: Protection against DSS-induced acute ulcerative colitis in […] mouse assessed as increase in body weight at 10 mg/kg,ip measured from 7 to 12 days of administration; type: functional, organism-based; details: time 7-12 day
Mus musculus [18] = experiment: […] activity against bone marrow transplanted mouse model assessed as increase in RBC repopulation at 10 mg/kg,ip bid measured by flow cytometry after 15 days post-transplant recovery period; type: functional, organism-based; details: Erythrocyte, time 15.0 day
Lung [19] = experiment: In vivo activation of PGE2 in C57BL/6J mouse lung tissue assessed as increase in PGE2 level at 5 mg/kg,ip measured after 3 hrs by ELISA; type: functional, organism-based; summary of the method: as §4
Colon [20] = experiment: animal or person; details: Mus musculus, C57BL/6J, po, 0.5 h, read-out: INH
[21] = Cmax in CD-1 mouse at 5 mg/kg,iv measured upto 1440 mins by LC-MS/MS analysis; type: ADME, organism-based; parameters: dose 5 mg/kg, time < 1440 min, route iv; details: in vivo, 24 h; summary of the method: as §2
Mus musculus [22] = experiment: Protection against DSS-induced acute ulcerative colitis in […] mouse assessed as increase in colon length at 40 mg/kg,po measured after 12 days of administration; type: functional, organism-based; details: time 12.0 day
[23] = AUC in CD-1 mouse at 10 mg/kg,po measured upto 1440 mins by LC-MS/MS analysis; type: ADME, organism-based; parameters: time < 1440 min, dose 10 mg/kg, route po; details: in vivo, 24 h; summary of the method: as §2
Mus musculus [24] = experiment: Protection against DSS-induced acute ulcerative colitis in […] mouse assessed as decrease in cryptitis score at 10 mg/kg,ip measured after 12 days of administration; type: functional, organism-based; details: time 12.0 day

O=C(c1ccc2ncc(-c3ccc4c(=O)[nH]ccc4c3)nc2c1)N1CCCCC1
solubility thermodynamic [1]: 4 µg/mL (≈ 10.4 µM)
Cmax ([2]; mouse, 24 h): 7400 ng/mL
AUC [3]: 270 µg·min/mL

O=C(c1ccc2ncc(-c3ccc4cnccc4c3)nc2c1)N1CCCCC1
solubility thermodynamic [1]: 14 µg/mL (≈ 38 µM)

Cn1ccc2cc(-c3cnc4ccc(C(=O)N5CCCCC5)cc4n3)ccc2c1=O
Activity (Mus musculus [4]): Active
solubility thermodynamic [1]: 56 µg/mL (≈ 141 µM)
Activity (Mus musculus [5]): Active
Cmax [6]: 950 ng/mL
AUC [7]: 205 µg·min/mL
Papp [8]: 45 10^-6 cm/s
Cmax ([2]; mouse, 24 h): 6400 ng/mL
Activity (Mus musculus [9]): Active
Activity (Colon [10]): Active
Activity (Colon [11]): Active
Papp [12]: 34 10^-6 cm/s
inhibition in vivo at 20 mg/kg (Colon [13]): > 80%
F [14]: 63%
Activity (Mus musculus [15]): Active
Activity (Lung [16]): Active
Activity (Mus musculus [17]): Active
AUC [3]: 517 µg·min/mL
Activity (Mus musculus [18]): Active
Activity (Lung [19]): Active
inhibition in vivo at 20 mg/kg (Colon [20]): > 90%
Cmax [21]: 3000 ng/mL
Activity (Mus musculus [22]): Active
AUC [23]: 256 µg·min/mL
Activity (Mus musculus [24]): Active

Cl.Nc1ncc(-c2cnc3ccc(C(=O)N4CCCCC4)cc3n2)cc1Cl
Cmax ([2]; CD-1, mouse, read-out: Cmax): 3000 ng/mL
Activity (Colon [10]): Active
AUC at 24 h ([3]; CD-1, mouse): 2870 ng·h/mL
Activity (Lung [19]): Active

O=C(c1ccc2ncc(-c3ccc4ncccc4c3)nc2c1)N1CCCCC1
solubility thermodynamic [1]: 55 µg/mL (≈ 149 µM)
